# p47phox inh: blocks human p47phox regulatory protein of NADPH oxidases; P14598; p47phox/p22phox peptide binding, fluorescence polarization, 2 h; inhibition, % at 24.7 µM; actives 0.53% (n = 220,000); AID 1274;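 active means inhibition above about 30%, limit read from the data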;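 further: 0% = p47phox with labelled peptide and 100% = labelled peptide alone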
# HSV replic up: HSV replication enhancement; maximum fold increase; actives 0.005% (n = 220,000); HSV replication augmentation in cells, fold increase; in the data active means maximum fold increase above about 1.5; tested in PC3 cells
# ABCG2 block: blocks JC-1 efflux by human ABCG2 transporter. Q9UNQ0. IgMXP3 cells, flow cytometry. inhibition, % at 6.6 µM. actives 0.1% (n = 190,000). AID 1325;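 active means inhibition above 80%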;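 further: 0% = DMSO and 100% = nicardipine control wells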
# Target sequence (Q9UNQ0 whole entry, looked up): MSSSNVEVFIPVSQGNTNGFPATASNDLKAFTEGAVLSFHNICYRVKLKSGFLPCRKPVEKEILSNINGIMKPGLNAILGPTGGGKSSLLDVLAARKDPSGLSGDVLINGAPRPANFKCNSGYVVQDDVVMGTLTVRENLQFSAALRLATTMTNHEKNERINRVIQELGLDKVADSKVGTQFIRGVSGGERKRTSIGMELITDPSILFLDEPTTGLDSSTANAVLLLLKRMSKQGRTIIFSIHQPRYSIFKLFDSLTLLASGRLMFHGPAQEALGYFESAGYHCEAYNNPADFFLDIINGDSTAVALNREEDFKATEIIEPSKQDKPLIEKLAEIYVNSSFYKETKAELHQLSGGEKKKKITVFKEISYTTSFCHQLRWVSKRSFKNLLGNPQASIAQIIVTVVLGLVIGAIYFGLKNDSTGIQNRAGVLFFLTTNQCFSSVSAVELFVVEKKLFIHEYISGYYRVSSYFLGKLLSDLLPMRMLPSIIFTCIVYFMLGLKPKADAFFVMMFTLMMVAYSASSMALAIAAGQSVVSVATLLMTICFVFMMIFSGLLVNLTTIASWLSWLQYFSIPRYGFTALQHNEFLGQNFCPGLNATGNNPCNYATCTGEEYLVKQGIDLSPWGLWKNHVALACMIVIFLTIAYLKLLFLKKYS
#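 Assay system – ABCG2 IgMXP3 and barcoded ABCB1 CCRF-Adr cell mix · Input – 3 million cells/mL in well · Reagent – JC-1 fluorescent substrate · Compound – single test compound dose, 6.6 µM final · Timing – 10 min exposure at 25 °C with rotation, no wash · Detection – flow cytometry of retained JC-1 fluorescence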
# ABCB1 block: blocks JC-1 efflux by human ABCB1 transporter. inhibition, % at 6.6 µM. CCRF-Adr cells, flow cytometry. P08183. actives 0.067% (n = 190,000); in the data active means inhibition above about 40%;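 further: 0% = vehicle and 100% = reference inhibitor; higher value means more JC-1 retained so stronger ABCB1 efflux block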
# PKD1 inh: PKD1 (human) kinase inhibition. PKD1 kinase fluorescence polarization assay. inhibition, % (concentration not given with the values). actives 0.056% (n = 200,000); in the data active means inhibition above about 50%
# PHOSPHO1 inh: PHOSPHO1 (human) inhibition; actives 1.1% (n = 290,000); inhibition, % at 13.3 µM; recombinant PHOSPHO1, absorbance phosphatase assay; Q8TCT1; in the data active means inhibition above about 60%
# * hit, by the source's call; i = inactive; u = inconclusive; x = no result shown. This is a sample that favours compounds with a hit; in the whole collection about 1.6% have one here.
SMILES,p47phox inh,HSV replic up,ABCG2 block,ABCB1 block,PKD1 inh,PHOSPHO1 inh
Cc1nc(NC(=O)/C=C/c2ccccc2)sc1C(=O)Nc1ccccc1Cl,0.7,i,-0.3,-0.1,-4.5,31.5
O=C(Cn1c(=O)c(=O)n(Cc2ccccc2)c2ccc(Cl)cc21)Nc1cc(F)ccc1F,-28.1,i,2.4,1.1,-2.9,33.9
COc1ccccc1-n1cc(C(=O)NCC(=O)N2CCN(c3ccccc3)CC2)c2ccccc2c1=O,-0.7,i,1.7,1.5,6.8,63.0*
Cn1c(N2CCN(S(=O)(=O)c3ccc(F)cc3)CC2)nc2ccccc21,12.0,i,0.5,-0.1,-1.3,19.0
O=C(NCC1CCCO1)c1ccc(NC(=O)c2cc(F)c(F)cc2Cl)cc1 (stereo not drawn),x,x,x,x,x,4.2
COc1ccc(/C=C/C(=O)NCC(=O)N/N=C/c2cc(Br)ccc2OC)cc1,100.9*,i,-2.0,-0.9,-0.9,32.5
Nn1cc(-c2ccccc2)nc1SCC(=O)NC1CCS(=O)(=O)C1 (stereo not drawn),-3.7,i,-7.2,-0.6,6.1,87.5*
O=C(CSc1nc2ccccc2n1CC(=O)N1CCCCC1)N1CCCCC1,-0.5,i,x,x,x,14.9
O=C(N/C(=C/C=C\c1ccccc1)C(=O)N1CCOCC1)c1ccc(Br)cc1,-1.7,i,7.2,0.9,-6.9,17.0
CCn1c(-c2csc(-c3ccccc3)n2)n[nH]c1=S,-10.7,u,-5.3,-1.7,-2.3,59.5
O=C(COc1ccc(S(=O)(=O)N2CCCCC2)cc1)NCc1cccnc1,35.0*,i,1.2,0.4,-10.1,8.6
COCCCNCCCCOc1ccc(Br)cc1C,41.1*,i,2.9,0.0,-4.6,-6.4
C=Cc1ccc(Cn2c(=O)n(CCCOC)c(=O)c3sccc32)cc1,x,x,x,x,x,13.8
O=C(COC(=O)C1CCN(/C=C/C(=O)C(F)(F)F)CC1)Nc1cccc(F)c1,-3.6,i,-0.8,-0.6,-1.1,9.7
CCN1CCN(CCNC(=O)c2ccc(/C=C3\Sc4ccccc4N(Cc4ccccc4F)C3=O)cc2)CC1,85.9*,i,1.6,1.1,-2.1,26.7
CCOC(=O)C(C)Sc1nc2c(c(=O)[nH]c(=O)n2C)n1C/C=C(/C)Cl (stereo not drawn),-0.6,i,8.1,1.2,-13.7,64.8*
CN1CCN(CCCNC(=O)c2ccc(/C=C3\Sc4ccccc4N(Cc4ccc(F)cc4)C3=O)cc2)CC1,87.3*,i,5.2,2.3,0.0,-10.1
CN1/C(=C\C=C2/SC(=S)NC2=O)C(C)(C)c2ccccc21,-233.7,x,0.4,0.1,18.2,24.1
COC(=O)COC(=O)c1ccc(-n2nnnc2SC)cc1,-9.1,i,0.1,-0.2,-2.4,-16.2
COC(=O)CSc1nc(N)nc(C)c1Cl,5.4,i,0.3,-0.1,-5.8,49.8
COC(=O)c1cc(=O)nc2sc(-c3cccs3)nn12,-9.9,i,-7.6,-3.5,5.1,8.9
Cn1cccc1C(=O)C(=O)Nc1ccc(F)c(F)c1,4.1,i,10.5,1.0,5.7,15.5
Cc1ccc(Nc2nc(/N=C/NO)n[nH]2)cc1C,-3.5,i,5.6,1.0,-1.7,64.7*
O=C(Nc1ccccc1)Nc1ccc(Br)c(Cl)c1,-1.0,i,1.3,-0.3,-4.5,1.9
FC(F)(F)c1cc(Oc2ccc(Cl)cc2)nc(-c2ccccn2)n1,-7.0,i,22.2,0.6,5.7,72.8*
SMILES,p47phox inh,HSV replic up,ABCG2 block,ABCB1 block,PKD1 inh,PHOSPHO1 inh
O=C(Cn1cncc1-c1ccc([N+](=O)[O-])cc1)Nc1cccc2ccccc12,38.4*,i,1.5,-1.5,-1.9,4.7
COC(C[C@H]1O[C@H]1[C@@H](O)[C@H](C)OCc1ccccc1)OC,-16.6,i,x,x,x,39.7
O=C(CC(SCCO)c1ccc2c(c1)OCO2)c1cccs1 (stereo not drawn),-2.5,i,1.2,0.2,-7.9,82.7*
Cn1ccnc1Sc1nc2ccccc2nc1NS(=O)(=O)c1ccccc1,-7.1,i,-9.6,0.1,7.3,73.4*
COc1ccc(C)cc1N(C(=O)c1snc(C(N)=O)c1N)C(C(=O)NC1CCCC1)c1ccc(F)cc1 (stereo not drawn),x,x,x,x,x,36.6
C=CCn1c(-c2ccoc2C)n[nH]c1=S,-8.2,i,-0.1,0.0,-8.9,80.9*
O=S(=O)(Nn1c(O)c(C=C2N=c3ccccc3=N2)sc1=S)c1ccccc1,-42.5,i,x,x,x,15.2
Nn1c(-c2cccc(Br)c2)n[nH]c1=S,-3.5,i,35.3,1.6,-0.7,95.5*

# Screening results as filed in PubChem BioAssay.
